# MLLE-PAM2 inh = blocks PAM2 peptide binding to the PABP1 MLLE domain; 0.36% of 360,000 active; inhibition, % at 20 µM; GST-MLLE / FITC-PAM2 fluorescence polarization; P11940; in the data active = inhibition above about 35%, passing the limit was not always enough;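 note: plate controls were DMSO wells with GST-MLLE for no effect and wells lacking GST-MLLE protein for full effect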
# IMP-1 inh-1 = inhibitors of Pseudomonas aeruginosa IMP-1 metallo-beta-lactamase | purified IMP-1, nitrocefin hydrolysis, epi-absorbance fluorescence | inhibition, % at 5.6 µM | 0.45% of 290,000 active;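 active = inhibition above the mean plus 3 SD of all compounds in the same screening run, cut at about 4.5% in these data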;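 note: 0% = IMP-1 with DMSO and 100% = DMSO wells lacking enzyme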
#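 Material – recombinant IMP-1 enzyme, purified · Amount – IMP-1 0.2 nM before substrate addition · Medium – HEPES buffer pH 7.1 with ZnSO4 and Brij 35 · Timing – 25 °C, 15 min preincubation, 25 min reaction · Measured by – plate fluorescence quenching by hydrolysis product, ex 480/em 530 nm · Read-out – percent enzyme inhibition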
# eIF4H inh = inhibitors of RNA binding by human eIF4H. Q15056. eIF4H fluorescence polarization binding assay. inhibition, % at 35 µM. 0.94% of 290,000 active. AID 2012;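 note: calls also rest on retests at 20 µM and on dose response follow-up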
# PABP polyA inh = blocks human PABP binding to poly(A) RNA | P11940 | fluorescence polarization | calls only at 35 µM | AID 2014 | 1% of 290,000 active;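 note: calls also rest on retests at 20 µM and on dose response follow-up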
# VIM-2 inhibitor = inhibitors of Pseudomonas aeruginosa VIM-2 metallo-beta-lactamase; 0.89% of 290,000 active; purified VIM-2, nitrocefin hydrolysis, epi-absorbance fluorescence; inhibition, % at 5.6 µM;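 active = inhibition above the mean of all tested compounds plus 3 SD, cutoff set per screening run, cut at about 7.5% in these data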;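 note: red hydrolysis product quenches plate fluorescence so inhibitors raise well fluorescence; 0% = enzyme with DMSO and 100% = DMSO without enzyme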
# IMP-1 inh-2 = selectivity counter-screen for VIM-2 inhibitors: IMP-1 metallo-beta-lactamase inhibitors. shares compounds with VIM-2 inhibitor. inhibition, % at 5.6 µM. AID 1856. purified IMP-1, nitrocefin hydrolysis, epi-absorbance fluorescence. 1,300 tested, under 10 active;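 note: 0% = enzyme with vehicle and 100% = vehicle without enzyme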
# VIM-2 FRET ctr = VIM-2 FRET inhibition, artifact counter-screen; shares compounds with VIM-2 inhibitor; 23% of 1,300 active; purified VIM-2, CCF2 FRET substrate hydrolysis; inhibition, % at 5.6 µM; AID 1857;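 active = inhibition above the mean of all tested compounds plus 3 SD, cut at about 19% in these data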;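 note: 0% = VIM-2 plus DMSO and 100% = no enzyme wells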
# TEM-1 inh = blocks E. coli TEM-1 beta-lactamase in VIM-2 selectivity screen; 3% of 1,300 active; shares compounds with VIM-2 inhibitor; Purified TEM-1, nitrocefin hydrolysis, epi-absorbance fluorescence; inhibition, % at 5.6 µM;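 active = inhibition above that campaign's mean inhibition plus 3 SD, cut at about 0.46% in these data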;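 note: 0% = TEM-1 with DMSO and 100% = TEM-1 with 100 µM potassium clavulanate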
# Target sequence (P62593 whole entry, looked up): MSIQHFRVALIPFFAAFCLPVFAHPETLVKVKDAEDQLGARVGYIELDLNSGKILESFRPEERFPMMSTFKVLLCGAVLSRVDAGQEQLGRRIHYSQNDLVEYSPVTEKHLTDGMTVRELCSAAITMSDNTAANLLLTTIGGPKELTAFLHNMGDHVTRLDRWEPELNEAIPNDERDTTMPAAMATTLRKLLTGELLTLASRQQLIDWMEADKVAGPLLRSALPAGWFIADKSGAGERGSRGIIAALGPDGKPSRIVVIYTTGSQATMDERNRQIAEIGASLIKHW
# VIM-2 confirm 2 = confirmation of P. aeruginosa VIM-2 metallo-beta-lactamase inhibitors | shares compounds with VIM-2 inhibitor | purified VIM-2, nitrocefin hydrolysis, epi-absorbance | inhibition, % at 5.6 µM | 96% of 1,300 active;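 active = inhibition of the VIM-2 beta-lactamase enzyme above about 11% from the earlier first-round screen, limit read from the data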;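 note: 0% = VIM-2 with DMSO and 100% = buffer wells without enzyme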
# * = called active by the depositor; i = inactive; ? = inconclusive; · = not tested or not shown; + = active, no number. In the library only some 2.2% were active in any assay of this set; here they are far more common. Unless noted, the rule behind the calls is not given here.
SMILES,MLLE-PAM2 inh,IMP-1 inh-1,eIF4H inh,PABP polyA inh,VIM-2 inhibitor,IMP-1 inh-2,VIM-2 FRET ctr,TEM-1 inh,VIM-2 confirm 2
C=CCn1c(C2CC2)n[nH]c1=S,3,-2,1,i,15*,-3,37*,-7,23*
Cc1ccc(NC(=O)C2C(c3ccccc3)C2(Cl)Cl)c(C)c1 (stereo not drawn),4,-2,?,+,-4,·,·,·,·
O=C(CCCN1C(=O)c2cccc3cccc(c23)C1=O)NC1CCS(=O)(=O)C1 (stereo not drawn),-5,-3,4,i,15*,-2,-2,0,22*
C=CCNC(=S)N/N=C(\C)c1ccc(-n2ccnc2)cc1,14,-1,-3,i,66*,-3,-7,-8,80*
Cc1nn2c(-c3ccco3)nnc2c2ccccc12,13,0,0,i,13*,-2,-2,-4,27*
CCC(CO)Nc1ccc(-c2n[nH]c(=O)c3ccccc23)cc1[N+](=O)[O-] (stereo not drawn),3,-2,2,i,22*,-4,-4,-8,32*
O=S1(=O)CC(O)C(Nc2ccccc2)C1 (stereo not drawn),7,-4,+,i,-2,·,·,·,·
O=S(=O)(c1ccc2ccccc2c1)N1CCOCC1,4,-1,-4,i,1,·,·,·,·
O=C(c1ccco1)N1CCN(C(=O)c2cc(-c3ccncc3)nc3ccc(Br)cc23)CC1,-45,-9,·,·,1,·,·,·,·
O=C1c2ccccc2-c2nc3ccccc3cc21,1,-4,-10,i,12*,-4,0,-11,17*
Nc1c(C(=O)Nc2ccccc2)sc2nc3c(c(-c4ccco4)c12)CCCC3,-12,0,20,i,-2,·,·,·,·
NS(=O)(=O)c1ccc(CNC(=S)NC2CCCCC2)cc1,-90,-3,-1,i,-1,·,·,·,·
Cc1ccc(CNc2c(C=O)c(=O)[nH]c3ccccc23)cc1,1,-3,4,i,14*,-3,31*,-5,21*
C/C(=N\NC(=S)NC(C)C)c1ccc(-n2ccnc2)cc1,23,-2,-1,i,77*,-2,-11,-7,86*
O=C(O)CN1C(=O)/C(=C\c2cn(-c3ccccc3)nc2-c2ccccc2)SC1=S,23,-3,3,i,-3,·,·,·,·
CC1(c2ccccc2)NC(=O)N(CC(=O)Nc2ccccc2N2CCCC2)C1=O (stereo not drawn),2,·,·,·,·,·,·,·,·
COc1ccc(CNC(=O)CSc2nccn(-c3ccc(F)c(F)c3)c2=O)cc1,30,·,·,·,·,·,·,·,·
CCN(C(=O)COC(=O)c1ccc2[nH]c3c(c2c1)CCCC3)C1CCS(=O)(=O)C1 (stereo not drawn),4,-2,-11,i,0,·,·,·,·
CC(=O)c1c(Cl)nc2cccc3c2c1-c1ccccc1C3=O,50*,-2,-2,i,20*,-1,0,0,31*
CSc1nsc(NC(=O)OCc2ccc(Cl)cc2)n1,-3,-2,2,i,-1,·,·,·,·
CCC(=O)Nc1ccc(C(=O)NNC(=O)CCCCC(=O)NNC(=O)c2ccc(NC(=O)CC)cc2)cc1,1,·,·,·,·,·,·,·,·
CCCN(CCC)CCCNC(=O)c1cc2c(=O)n(C)c3ccccc3c2n1C,4,-2,-2,i,26*,-3,1,-6,30*
CCCCCCn1cc(C(=O)O)c(=O)c2cc(F)c(N3CCN(C)CC3)cc21,1,2,2,i,16*,-1,7,-1,19*
Brc1ccc(-c2ccc(CNCc3ccccn3)o2)cc1,4,0,2,i,39*,-4,-15,-6,50*
CCN(CC)CCCNc1nc(SC)nc2sc3c(c12)CCN(C)C3,·,-1,-6,i,13*,-3,-2,-5,21*
SMILES,MLLE-PAM2 inh,IMP-1 inh-1,eIF4H inh,PABP polyA inh,VIM-2 inhibitor,IMP-1 inh-2,VIM-2 FRET ctr,TEM-1 inh,VIM-2 confirm 2
N#Cc1nc(-c2ccccc2)oc1NCCCn1ccnc1,5,-5,10,i,26*,-3,-11,-6,45*
N#C/C(=C(/O)CCl)c1nc2ccccc2[nH]1,-15,0,?,+,50*,-3,-12,-7,36*
CN1CCN(C(=O)CSc2cc(=O)n(C)c3ccccc23)CC1,-1,-3,-1,i,31*,-2,1,-5,49*
CC(C)C(C(=O)O)N1C(=O)/C(=C/c2cccn2C)SC1=S (stereo not drawn),-137,-1,?,i,2,·,·,·,·
CSC1=N/C(=C/c2ccc(-n3cncn3)cc2)C(=O)N1,-128,1,0,i,14*,-3,-2,-9,55*
Cc1ccc(C#CC[N+](C)(C)CC#Cc2ccccc2)cc1,1,-2,-1,i,-2,·,·,·,·
COc1cnc(-c2ccccn2)nc1Oc1cccc(C(F)(F)F)c1,-2,-5,-2,i,45*,-5,-29,-5,60*
O=C(Nc1ccccc1C(=O)Nc1ccncc1)c1cccc([N+](=O)[O-])c1,-4,-1,-12,i,13*,-3,-11,-5,25*
CCc1c(C)sc(NC(=O)c2ccccc2[N+](=O)[O-])c1C(N)=O,14,-5,-2,i,-2,·,·,·,·
Cc1c(C)c2c(OCC(=O)N[C@@H](Cc3ccccc3)C(=O)O)cc3c(c2oc1=O)CCC(C)(C)O3,20,0,3,i,40*,-3,68*,-6,46*
O=[N+]([O-])c1ccccc1-c1ccc(/C=N/n2cnnc2)o1,12,-3,7,i,3,·,·,·,·
Cc1ccc2oc(=O)c3cc(C(=O)N4CCN(C)CC4)sc3c2c1,15,-1,-6,i,13*,-4,4,-9,20*
COc1ccccc1-n1c(-c2ccco2)n[nH]c1=S,3,-1,-8,i,22*,-3,44*,-8,28*
COC(=O)c1c(NC(=O)c2ccc(S(=O)(=O)N3CCOCC3)cc2)sc2c1CCN(C)C2,·,-1,-17,i,78*,-2,-1,-7,85*
CCc1c(C)c(C#N)c2nc3ccccc3n2c1NC,-8,-3,-5,i,14*,-4,1,-7,21*

# Screens as filed in PubChem.
